Experiments:
[1] = target: T1, P-gp (Homo sapiens, UniProt P08183); assay: [3H]daunomycin radioactive substrate accumulation assay in MCF-7/DX1 cells; assay type: cell-based; settings: read-out: IC50, cellular accumulation of [3H]daunomycin, [3H]daunomycin 0.25 µCi/mL, scintillation counting
[2] = target: T1, P-gp; assay: rhodamine 123 accumulation assay by flow cytometry in MCF-7/DX1 cells; assay type: cell-based
Summary of the method: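 P-gp-overexpressing MCF-7/DX1 breast adenocarcinoma cells, maintained with 1 µM doxorubicin. 125,000 cells in suspension loaded with 0.5 µg/mL (1.3 µM) rhodamine 123, alone or with test compound, 30–40 min, 37°C. Pelleted, then re-incubated 30–40 min, 37°C in fresh medium with test compound or 1 µM GF120918. Resuspended in ice-cold PBS pH 7.4; 488 nm laser, 530 band-pass (FL1), 10,000 cells/point. IC50 fitted from concentration series.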

[3] = target: P-gp ATPase activity (Homo sapiens, UniProt P08183); assay: P-gp ATPase assay, crude High Five insect cell membranes; assay type: biochemical; settings: Pi release
Sequence of P-gp ATPase activity (P08183 whole entry): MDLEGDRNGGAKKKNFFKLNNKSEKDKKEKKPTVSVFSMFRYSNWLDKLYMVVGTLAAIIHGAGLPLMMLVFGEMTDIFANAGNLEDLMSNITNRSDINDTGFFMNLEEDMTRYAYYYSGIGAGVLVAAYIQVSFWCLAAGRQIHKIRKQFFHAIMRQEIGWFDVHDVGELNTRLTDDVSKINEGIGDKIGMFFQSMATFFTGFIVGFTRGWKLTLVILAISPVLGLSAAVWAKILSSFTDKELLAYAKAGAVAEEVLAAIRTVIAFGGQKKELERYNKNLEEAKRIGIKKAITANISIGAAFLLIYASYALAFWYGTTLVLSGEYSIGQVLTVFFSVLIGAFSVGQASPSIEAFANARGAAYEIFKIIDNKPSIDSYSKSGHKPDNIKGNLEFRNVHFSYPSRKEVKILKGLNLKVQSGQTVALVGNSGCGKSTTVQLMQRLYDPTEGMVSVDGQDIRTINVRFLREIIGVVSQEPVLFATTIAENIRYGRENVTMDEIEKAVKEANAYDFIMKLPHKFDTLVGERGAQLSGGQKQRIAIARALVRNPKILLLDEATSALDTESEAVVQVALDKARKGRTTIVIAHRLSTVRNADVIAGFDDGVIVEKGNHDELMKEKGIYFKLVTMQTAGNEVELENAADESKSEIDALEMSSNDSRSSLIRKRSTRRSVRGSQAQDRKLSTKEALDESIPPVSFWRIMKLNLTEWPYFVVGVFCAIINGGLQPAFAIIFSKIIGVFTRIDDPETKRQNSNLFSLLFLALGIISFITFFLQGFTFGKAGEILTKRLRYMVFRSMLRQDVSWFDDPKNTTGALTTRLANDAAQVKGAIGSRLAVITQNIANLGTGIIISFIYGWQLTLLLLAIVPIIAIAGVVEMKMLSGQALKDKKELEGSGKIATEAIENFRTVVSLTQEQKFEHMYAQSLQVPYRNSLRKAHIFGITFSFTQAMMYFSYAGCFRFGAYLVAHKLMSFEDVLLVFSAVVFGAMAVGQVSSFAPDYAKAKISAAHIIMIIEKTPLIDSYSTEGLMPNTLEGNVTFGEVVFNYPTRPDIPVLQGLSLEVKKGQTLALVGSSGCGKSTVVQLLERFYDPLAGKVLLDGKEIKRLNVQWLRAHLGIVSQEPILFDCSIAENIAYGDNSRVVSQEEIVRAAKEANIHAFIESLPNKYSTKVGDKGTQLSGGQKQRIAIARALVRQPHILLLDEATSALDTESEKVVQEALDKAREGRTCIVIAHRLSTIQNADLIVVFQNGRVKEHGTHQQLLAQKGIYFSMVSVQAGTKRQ

T1 sequence (P08183 whole entry): as above

For COc1ccc2c3c1O[C@H]1C[C@@H](OC(=O)CCCCCCCCC(=O)O[C@H]4C=C[C@@]56CCN(C)Cc7ccc(OC)c(c75)O[C@H]6C4)C=C[C@@]31CCN(C)C2 [Gal-2], the IC50 [1] was 2000 ± 400 nM, the “more active than the known P-gp inhibitor GF120918 (rhodamine 123 accumulation)” value ([2]; MCF-7/DX1 cells, both at 1 µM) was “approximately 20%” and the “effect on P-gp ATPase activity at low concentrations” value ([3]; Gal-2 < 1 µM) was “stimulated ATPase activity”. For the same compound, the “effect on P-gp ATPase activity at higher concentrations” value ([3]; Gal-2 > 5 µM) was “ATPase stimulation was found to decrease in a concentration-dependent manner”.

COc1ccc2c3c1O[C@H]1C[C@@H](O)C=C[C@@]31CCN(C)C2 [galantamine, reference compound] showed an IC50 [2] of over 100000 nM.
